Where two headings read alike, the source gives them in different places.
What was measured:
Caco-2 cell monolayers [1] = assay: Dioxin transport and cellular association in dynamic gut-on-a-chip model; format: in vitro ADME, human; conditions: 24 h; for Mass balance (sum of AP, BL compartments and cellular fraction): Chip, 0.2 ng/mL each congener, n = 3
Method in brief: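 Caco-2 seeded at 75 000 cells per cm2 on a porous polyester membrane clamped between glass slides. Cells attached 72 h without flow, then both sides were perfused 7 days at 25 μL h−1 with 10 mM-bicarbonate DMEM+ at 37 °C. Apical medium then carried 17 congeners (0.2 ng mL−1 each, 1% DMSO) for 24 h. Compartment eluents, hexane rinses and trypsinised, freeze–thaw-lysed cells were analysed by GC-HRMS.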

Caco-2 cell monolayers [2] = assay: Dioxin transport and cellular association in static Transwell model; format: in vitro ADME, human; conditions: 24 h; for Mass balance (sum of AP, BL compartments and cellular fraction): Transwell, 0.2 ng/mL mixture, n = 3
Method in brief: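 Caco-2 seeded at 40 000 cells per cm2 on 12-well polyester Transwell inserts (0.4 μm pores, 1.12 cm2) in DMEM+, with medium changed every other day for 21 days. Apical side received DMEM+ with 0.2 ng mL−1 dioxin mixture (1% DMSO); basolateral side received plain DMEM+; exposure 24 h. Both compartments' medium, hexane rinses and trypsinised, freeze–thaw-lysed cells were analysed by GC-HRMS.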

[3] = predicted; octanol/water; cited from earlier work
Caco-2 cell monolayer = conditions: 24 h; 2.5 nM 2,3,7,8-TCDD; cited from earlier work
Caco-2 cells = conditions: 90 minutes exposure to 3.4 × 10^−2 μCi mL^−1 U-14C-TCDD; cited from earlier work
[4] = cited from earlier work
[5] = dynamic model (chip), 0.2 ng/mL
[6] = static model (Transwell), 0.2 ng/mL

Row | Structure (SMILES) | Mass balance (sum of AP, BL compartments and cellular fraction) (Caco-2 cell monolayers [1]) [%] | Mass balance (sum of AP, BL compartments and cellular fraction) (Caco-2 cell monolayers [2]) [%] | log P [3] | also measured
1 | Clc1cc2c(c(Cl)c1Cl)Oc1c(Cl)c(Cl)c(Cl)c(Cl)c1O2 [1,2,3,4,6,7,8-HpCDD] | 97 ± 7 | 83 ± 2 |  | 
2 | Clc1cc2c(oc3c(Cl)c(Cl)c(Cl)c(Cl)c32)c(Cl)c1Cl [1,2,3,4,6,7,8-HpCDF] | 97 ± 5 | 93 ± 1 | 7.9 | 
3 | Clc1cc2oc3c(Cl)c(Cl)c(Cl)c(Cl)c3c2c(Cl)c1Cl [1,2,3,4,7,8,9-HpCDF] | 97 ± 7 | 83 ± 2 |  | 
4 | Clc1cc2oc3c(Cl)c(Cl)c(Cl)c(Cl)c3c2cc1Cl [1,2,3,4,7,8-HxCDF] | 97 ± 7 | 85 ± 2 | 6.9 | 
5 | Clc1cc2c(c(Cl)c1Cl)Oc1cc(Cl)c(Cl)c(Cl)c1O2 [1,2,3,6,7,8-HxCDD] | 92 ± 5 | 92 ± 1 | 7.4 | 
6 | Clc1cc2c(oc3cc(Cl)c(Cl)c(Cl)c32)c(Cl)c1Cl [1,2,3,6,7,8-HxCDF] | 94 ± 5 | 93 ± 1 | 6.9 | 
7 | Clc1cc2c(c(Cl)c1Cl)Oc1c(cc(Cl)c(Cl)c1Cl)O2 [1,2,3,7,8,9-HxCDD] | 93 ± 5 | 93 ± 1 | 7.4 | Relative amount in the cellular fraction (of total exposure) (Caco-2 cell monolayers [1]; [5]): 33%; Relative amount in the cellular fraction (of total exposure) (Caco-2 cell monolayers [2]; [6]): 22.5%
8 | Clc1cc2oc3cc(Cl)c(Cl)c(Cl)c3c2c(Cl)c1Cl [1,2,3,7,8,9-HxCDF] | 91 ± 6 | 84 ± 2 | 7.4 | 
9 | Clc1cc2c(oc3c(Cl)c(Cl)c(Cl)cc32)c(Cl)c1Cl [2,3,4,6,7,8-HxCDF] | 97 ± 7 | 87 ± 2 | 7.1 | 
10 | Clc1cc2c(cc1Cl)Oc1cc(Cl)c(Cl)cc1O2 [2,3,7,8-TCDD, 2,3,7,8-tetrachlorodibenzo-p-dioxin] | 85 ± 5 | 81 ± 2 |  | Relative amount in the cellular fraction (of total exposure) (Caco-2 cell monolayers [1]; [5]): ~56%; Transport across the monolayer (basal side compared to total exposed amount) (Caco-2 cell monolayers [1]; [5]): 3%; Relative amount in the cellular fraction (of total exposure) (Caco-2 cell monolayers [2]; [6]): approximately 39%; Transport across the monolayer (basal side compared to total exposed amount) (Caco-2 cell monolayers [2]; [6]): 3%; Transported across the Caco-2 cell monolayer (Caco-2 cell monolayer): 15%; Apical concentration transported to the basal compartment (Caco-2 cells): less than 1.5%; Steady-state cellular association (Caco-2 cells): approximately 13%
11 | Clc1ccc(-c2cc(Cl)c(Cl)cc2Cl)cc1Cl [#118] |  |  |  | log P [4]: > 5
12 | Clc1cc(Cl)c(-c2cc(Cl)c(Cl)cc2Cl)cc1Cl [#153] |  |  |  | log P [4]: > 5
13 | Clc1cc(Cl)c(-c2cc(Cl)c(Cl)c(Cl)c2Cl)cc1Cl [#180] |  |  |  | log P [4]: > 5
14 | Clc1ccc(Cl)c(-c2cc(Cl)ccc2Cl)c1 [PCB#52] |  |  |  | log P [4]: > 5
